In the library only some 2.6% were active in any assay of this set; here they are far more common.
SENP8 block-1 = blocks the human protease SENP8; AID 2540; inhibition, % at 10 µM; Q96LD8; 1.2% of 330,000 active; purified SENP8, Z-RLRGG-aminoluciferin cleavage, luminescence; in the data active = inhibition above about 50%
Target sequence (Q96LD8 whole entry, looked up): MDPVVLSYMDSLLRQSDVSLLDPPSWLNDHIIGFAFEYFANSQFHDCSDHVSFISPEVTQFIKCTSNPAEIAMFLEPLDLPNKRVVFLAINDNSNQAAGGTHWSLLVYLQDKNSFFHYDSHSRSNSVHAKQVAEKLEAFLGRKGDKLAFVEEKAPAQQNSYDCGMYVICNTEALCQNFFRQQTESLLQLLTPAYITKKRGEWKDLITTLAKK
SENP1 inh = blocks the human SENP1 SUMO protease catalytic domain; Q9P0U3; recombinant SENP1 catalytic domain, CyPet-SUMO1-YPet FRET cleavage; inhibition, % at 10 µM; 0.21% of 360,000 active; AID 624204;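 active = inhibition at least 30% at 10 µM, raw YFP signal under a set limit, fluorescence ratio 0.5 to 1.5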;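 also: 0% = enzyme with DMSO and 100% = no enzyme wells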
Target sequence (Q9P0U3 419-644 limits assumed): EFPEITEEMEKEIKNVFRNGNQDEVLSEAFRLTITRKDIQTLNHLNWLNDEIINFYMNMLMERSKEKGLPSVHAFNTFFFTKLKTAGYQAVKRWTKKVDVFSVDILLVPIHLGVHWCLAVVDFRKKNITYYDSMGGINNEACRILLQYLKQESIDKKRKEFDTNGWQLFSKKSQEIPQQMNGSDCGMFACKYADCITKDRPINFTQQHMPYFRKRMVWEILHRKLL
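material = recombinant human SENP1 catalytic domain, His6-tagged | quantity = 20 pM enzyme | reagent = 25 nM SUMO1 FRET substrate | compound dosing = 10 µM single point, 0.5% DMSO | timing = 50 min enzyme reaction, room temperature, light-protected | detection = FRET, CFP and YFP emission | control set = no-enzyme low, enzyme-DMSO high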
SENP7 inh = blocks the human protease SENP7. inhibition, % at 5 µM. Q9BQF6. 1.5% of 330,000 active. recombinant SENP7, Z-RLRGG-aminoluciferin luminescence, 40 min. AID 434973;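 active = inhibition above about 50% at the single test dose, limit read from the data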;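 also: plate controls were DMSO with enzyme for no effect and no enzyme buffer wells for full effect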
SENP6 inh = blocks the human protease SENP6. Q9GZR1. Recombinant SENP6 catalytic domain, aminoluciferin luminescence. inhibition, % at 10 µM. 1.8% of 330,000 active. AID 2599;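 active = inhibition above about 50% at the single tested dose, limit read from the data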;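 also: plate controls were DMSO wells with enzyme for no effect and DMSO wells lacking enzyme for full effect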
SENP8 block-2 = inhibitors of human SENP8 protease. Q96LD8. recombinant SENP8, Nedd8 substrate fluorescence. inhibition, % at 20 µM. 0.64% of 360,000 active; in the data active = inhibition mostly above about 40%, no sharp cut-off; inactive = mostly below about 27%
Platelet DG rel = platelet dense granule release activity; 0.22% of 300,000 active; human platelet-rich plasma, SFLLRN dense granule ATP release, luminescence; inhibition, %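 (compounds screened at 7.5 µM in platelet-rich plasma)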;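 active = mean replicate score, as percent of positive control, at or above 50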
SENP8 confirm = confirmation of human SENP8 protease inhibitors | shares compounds with SENP7 inh | 40% of 6,200 active | Recombinant SENP8, Z-RLRGG-aminoluciferin luminescence, 60 min | inhibition, % at 12.5 µM | AID 488912;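 active = mean inhibition across replicates above about 50%, limit read from the data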
SENP6 confirm = confirmation of human SENP6 protease inhibitors. AID 488915. shares compounds with SENP7 inh. recombinant SENP6, Z-RLRGG-aminoluciferin luminescence. 58% of 6,200 active. inhibition, % at 12.5 µM
SENP7 confirm = confirmation of human SENP7 protease inhibitors; shares compounds with SENP7 inh; recombinant SENP7, Z-RLRGG-aminoluciferin luminescence, 40 min; inhibition, % at 12.5 µM; 69% of 6,200 active; AID 488917
Casp3 SENP sel = selectivity test for SENP inhibitors: human caspase-3 inhibition; shares compounds with SENP7 inh; 60% of 6,200 active; inhibition, % at 12.5 µM; AID 488918; purified caspase-3, Z-DEVD-aminoluciferin luminescence, 60 min;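 active = mean inhibition above about 50%, limit read from the data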;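 also: plate controls were enzyme with DMSO for no effect and wells without caspase-3 for full effect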
SENP luc ctr = luminescence interference (SENP counter-screen); AID 488919; shares compounds with SENP7 inh; inhibition, % at 12.5 µM; 39% of 6,200 active; Pre-incubated SENP8/Z-RLRGG-aminoluciferin, luciferase luminescence interference;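 active = mean inhibition above about 50% when retested at one dose, limit read from the data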;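 also: plate controls were DMSO wells with completed reaction for no effect and substrate without enzyme for full effect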
* marks the source's active call; other numbers are inactive results; i = inactive; · = no result given.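 The calls were made as follows, unless noted: active = mean inhibition above about 50% in the one-dose retest (limit read from the data); inactive = the rest.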

SMILES	SENP8 block-1	SENP1 inh	SENP7 inh	SENP6 inh	SENP8 block-2	Platelet DG rel	SENP8 confirm	SENP6 confirm	SENP7 confirm	Casp3 SENP sel	SENP luc ctr
CCn1c(SCC(=O)N2CCN(c3ccccc3)CC2)nc2c([nH]c3ccccc32)c1=O	4	2	2	0	-80	26	·	·	·	·	·
N#CCSc1nnc2sc3ccccc3n12	-2	1	87*	-14	7	20	9	9	-9	-3	0
Cc1cccc(NC(=O)c2cc(Cl)nc3ccccc23)n1	-2	-3	6	-4	2	8	·	·	·	·	·
Cc1cccc(NC(=O)CC2Nc3cccc4cccc(c34)NC2=O)c1 (stereo not drawn)	76*	-44	67*	83*	-40	9	12	9	-1	1	1
COc1ccc(-n2cc([N+](=O)[O-])c(=O)c3ccc(Cl)cc32)cc1	-2	2	-2	0	17	18	·	·	·	·	·
CN(C)c1ccc(/C=C/C(=O)c2cccc(Br)c2)cc1	18	-23	27	52*	-38	-5	37	38	28	21	13
CO/N=C/C(C(C)=O)C(=O)Nc1ccc(Cl)cc1Cl (stereo not drawn)	10	-3	-4	56*	9	-1	12	15	46	26	16
COc1ccc(NC(=O)/C(C#N)=C/c2ccc(Br)o2)cc1	-3	3	66*	-2	27	6	-8	-7	4	4	-3
Cc1cc(C)n(-c2ccc(C(=O)OCC(=O)Nc3ccc(S(N)(=O)=O)cc3)cc2)n1	-14	-2	-4	-9	13	·	·	·	·	·	·
Cc1ccc(C(=O)c2coc3ccc(O)cc23)cc1	88*	2	92*	86*	28	2	6	94*	100*	84*	84*
O=C(Nc1ccccc1)c1cccc(S(=O)(=O)NC2CCCC2)c1	-2	2	-2	-12	-4	10	·	·	·	·	·
Nc1ccc2nn(-c3ccccc3)nc2c1	66*	-30	43	74*	-410	·	-5	65*	82*	62*	31
CC(C)(C)OC(=O)N1CCc2onc(-c3ccccc3F)c2C1=O	·	-1	·	·	8	·	·	·	·	·	·
O=C(NCCCNC(=O)c1ccccc1)c1ccccc1	-3	2	-5	-13	23	-27	·	·	·	·	·
COc1c(Cl)cc(C(=O)Nc2ccccc2C(=O)O)cc1Cl	69*	1	6	76*	7	-2	81*	79*	86*	36	84*
CN(CC(=O)Nc1ccccc1Cl)C(=O)COC(=O)c1cccs1	3	-1	4	0	4	·	·	·	·	·	·
CCOc1ccc2ccccc2c1C1NC(=O)N(C)C(C)=C1C(=O)OCCOC (stereo not drawn)	7	1	-1	9	6	2	·	·	·	·	·
COc1ccc(-c2nn(-c3ccccc3)cc2CNC[C@H]2O[C@@H](n3ccc(=O)[nH]c3=O)[C@H](O)[C@@H]2O)cc1	·	2	·	·	26	·	·	·	·	·	·
COc1cccc(-c2cn3nc(C)c(C)nc3n2)c1	60*	-25	-3	83*	i	74*	90*	93*	101*	97*	61*
CCCc1cc(=O)n2c([nH]c3ccccc32)c1C#N	42	-7	8	51*	-266	-5	24	38	51*	53*	44
COc1nsnc1NS(=O)(=O)c1ccc(NC(=S)NC(=O)c2cccnc2)cc1	24	1	30	54*	16	1	55*	51*	82*	84*	55*
O=C(Nc1ccc(-c2noc(-c3cccs3)n2)cc1)c1cccnc1	20	-3	55*	38	7	2	5	41	68*	26	7
CCCC1(C(=O)OC)NC(c2ccc(OC)cc2OC)C2C(=O)N(c3cccc(C(C)=O)c3)C(=O)C21 (stereo not drawn)	-3	-1	0	3	8	1	·	·	·	·	·
CCCCN1CC2([N+](=O)[O-])C=CC(=O)C([N+](=O)[O-])(C1)C2CC(=O)c1ccccc1 (stereo not drawn)	-8	-2	-1	88*	8	-9	4	-1	2	4	3
Cc1cccc(N/C=C/C(=O)c2ccc(Cl)cc2)c1	66*	-88	89*	73*	-146	5	18	20	22	46	7
SMILES	SENP8 block-1	SENP1 inh	SENP7 inh	SENP6 inh	SENP8 block-2	Platelet DG rel	SENP8 confirm	SENP6 confirm	SENP7 confirm	Casp3 SENP sel	SENP luc ctr
CC1(C(=O)Nc2ccc3c(c2)OCCO3)CSCC(=O)N1CCCn1ccnc1 (stereo not drawn)	·	2	·	·	13	·	·	·	·	·	·
O=C(CC[C@H]1O[C@@H](n2ccc(=O)[nH]c2=O)[C@H](O)[C@@H]1O)NCCN1CCOCC1	·	0	·	·	13	·	·	·	·	·	·
N#Cc1nc(-c2ccc(F)cc2)oc1N1CCC(C(N)=O)CC1	-7	0	-12	-12	-312	3	·	·	·	·	·
CN(C)c1ccc(CCc2ccc(N)cc2)cc1	-5	4	11	-8	-460	12	·	·	·	·	·
COc1ccc(SC[C@H](C)CN2CC[C@H](C)CCC2=O)cc1	7	2	0	4	7	·	·	·	·	·	·
Cc1ccc(-c2cnc(-c3ccncc3)o2)cc1	2	0	10	20	-266	2	·	·	·	·	·
O=C(Nc1nc2c(F)cc(F)cc2s1)c1ccco1	74*	3	78*	88*	-81	4	60*	88*	96*	90*	34
CCCC(=O)Nc1ccc(NC(=O)c2cccc(OC)c2)nc1	16	1	46	52*	17	23	42	39	75*	76*	52*
O=C(Nc1ccc2c(c1)OCCO2)c1ccc(Br)cc1	59*	1	61*	71*	-7	3	71*	70*	90*	68*	50
Cc1cc(C)c2cccc(N)c2n1	2	-1	7	71*	-6	3	-22	-18	-7	-6	-5
COC(=O)C(C(=O)OC)c1ccccc1NS(=O)(=O)c1c(C)cc(C)cc1C	·	1	·	·	20	·	·	·	·	·	·
COc1ccc(CNC(=O)[C@@H](NC(=O)C2CCN(C(=O)[C@@H]3CCCN3C(=O)OC(C)(C)C)CC2)C(C)C)cc1	-18	4	-12	-17	7	2	·	·	·	·	·
CSc1nsc(/C=C/Nc2ccc(Cl)cc2)c1C#N	23	8	7	55*	-220	-4	-11	-5	2	2	-2
